Screens deposited in PubChem BioAssay by several laboratories.
The list is not random: actives were taken first. Their share in the collection is about 1.3%.
Arrestin-AP2 inh: inhibitors of beta-arrestin/AP2 binding, primary screen, biochemical, GPCR trafficking, flow cytometry. beta-arrestin 1 C-terminal peptide binding to AP2 beta2-adaptin appendage (human). FITC-arrestin peptide / GST-AP2 beads; AP2 beta2 appendage carries R879A mutation. inhibition, % at 10 µM. 340,000 tested, 0.31% active. AID 504490, 2011;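 active means inhibition above a set limit, near 3 SD of compounds lacking own fluorescence, cut at about 54% in these data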;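 further: plate controls were DMSO wells for no effect and 5 µM unlabelled arrestin peptide for full effect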
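Assay system: GST-AP2 R879A bound to glutathione beads, E. coli-expressed; Medium: PBS with 0.05% Tween 20 and 0.1% BSA; Also added: fluorescein-tagged arrestin peptide at 50 nM final; Timing: 12 min plus 1 h, RT; Measured by: flow cytometry, FL1 (488/535 nm); Evaluation: percent drop in bead-associated FITC signal.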
PLCg1 inh: PLC-gamma1 enzyme inhibitors, primary screen, biochemical, fluorescence, purified enzyme. 1-phosphatidylinositol 4,5-bisphosphate phosphodiesterase gamma-1 (Homo sapiens), P19174. fluorogenic substrate. inhibition, % at 12.2 µM. 370,000 tested, 0.84% active. AID 720700, 2013
PLC-beta3 inh: human PLC-beta3 inhibitors, primary screen, biochemical, fluorescence. 370,000 tested, 0.18% active. AID 720704, 2013. Purified PLC-beta3, fluorogenic substrate. inhibition, % at 12.2 µM; in the data active means inhibition above about 11%;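 further: 0% = median of compound wells on plate and 100% = full blocker control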
NTR1 ag: agonists of human NTR1, primary screen, imaging, U2OS cells, beta-arrestin-GFP, high content. NTR1-U2OS beta-arrestin-GFP spot imaging, agonist mode. activation, % at 20 µM. 330,000 tested, 0.17% active;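 active means activation at or above 40% of the spot to cytoplasm intensity ratio, with at least 20 cells analyzed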;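 further: 0% = DMSO without peptide and 100% = 100 nM NTR1 peptide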
PLCgamma1 ctr: PLC-gamma1 enzyme inhibitors, counter-screen for PLC-beta3 inhibitor project, biochemical, fluorescence; inhibition, % at 12.3 µM; shares compounds with PLCg1 inh; 3,300 tested, 3.1% active; AID 743258, 2014; purified PLC-gamma1, fluorogenic substrate
PLCb3 confirm: PLC-beta3 inhibitor confirmation, biochemical, fluorescence, purified enzyme. shares compounds with PLCg1 inh. fluorogenic substrate fluorescence. inhibition, % at 12.3 µM. 3,300 tested, 1% active. AID 743261, 2014; in the data active means inhibition above about 11%
An asterisk follows results filed as active; . = no result given; ! = not confirmed by another sample. Unless noted, no stated cut-off is given here; in the data, active means inhibition above about 9.5%; inactive means the rest.

SMILES	Arrestin-AP2 inh	PLCg1 inh	PLC-beta3 inh	NTR1 ag	PLCgamma1 ctr	PLCb3 confirm
C/C=C\C=C/C(=O)Nc1cccc(C2=NOC3(C2)C[C@@H](C(N)=O)N(C(=O)COc2ccc(Cl)cc2)C3)c1 (stereo partly drawn)	-1.2	0.8	-3.5	16.3	.	.
CC(C)C(C)NC(=O)COC(=O)C1CCN(S(=O)(=O)c2ccc3c(c2)OCCO3)CC1 (stereo not drawn)	-23.7	11.1*	-1.6	-1.7	-5.5	-1.3
CCOC(=O)[C@@]12CN(C(=O)OC(C)(C)C)CC=C1N(Cc1ccc(OC)cc1)C(=O)[C@H]2CC(=O)N1CCC(c2ccccc2)CC1	.	-1.0	3.7	.	.	.
Cc1cccc(CS(=O)(=O)Cc2ccc(C(=O)O)o2)c1	4.0	10.6*	2.5	-1.2	-6.1	0.2
O=S(Cc1cc(Oc2ccccc2)nc(-c2ccccc2)n1)c1ccccc1 (stereo not drawn)	-5.5	13.5*	3.8	13.5	1.1	2.5
CCS(=O)(=O)c1nc(S(=O)(=O)c2ccc(Cl)cc2)c(N2CCN(C)CC2)s1	-10.3	2.3	-5.6	2.2	.	.
Cc1cc(Cl)ccc1NC(=O)Nc1c(C)n(-c2ccccc2)c(=O)n1C	-1.4	9.6*	4.5	0.7	-6.0	-5.4
COc1cccc(S(=O)(=O)N(C)C[C@@H]2Oc3ncc(Br)cc3C(=O)N([C@H](C)CO)C[C@@H]2C)c1	.	1.0	-0.1	.	.	.
COC(=O)[C@]12C[C@H](CC(=O)N3CCCC3)C(=O)N(Cc3ccco3)C1=C[C@H](C(C)C)O[C@@H]2C1CC1	.	-0.6	-1.2	.	.	.
COc1cccc(NC(=O)n2ccc3ccc(-c4ccc5cc[nH]c5c4)cc32)c1	.	-90.1	-117.3	.	.	.
CCCNC(=O)COC(=O)C1CCN(S(=O)(=O)c2ccc3c(c2)OCCO3)CC1	-3.8	0.7	0.1	2.2	.	.
COc1cc(C(=O)OCCNC(=O)c2ccccc2)cc(OC)c1OC	-3.9	2.2	-0.4	1.1	.	.
COc1ccc(CNC(=O)C(=O)NCC(c2ccco2)N2CCOCC2)cc1 (stereo not drawn)	-3.7	10.0*	2.8	0.5	-5.3	-2.5
CCCCN(C(=O)CNC(=O)c1ccco1)C(C(=O)NC1CCCC1)c1ccc(OC)cc1 (stereo not drawn)	6.3	11.7*	-1.0	12.9	-3.1	-2.4
O=[N+]([O-])c1cc(C(F)(F)F)ccc1NCCCCNS(=O)(=O)c1ccc(Cl)cc1	2.8	4.9	11.1*	19.6	9.3	4.8
COc1cc([N+](=O)[O-])ccc1NC(=O)Nc1cnccn1	6.8	3.1	-5.5	-0.2	.	.
O=C(O)c1ccccc1/C=N/Nc1ccc(S(=O)(=O)N2CCCC2)cc1[N+](=O)[O-]	-9.9	5.6	-4.5	0.6	.	.
Cc1ccc(/C=C2/C(=O)c3ccc(C(=O)O)cc3C2=O)o1	3.2	18.9*	-5.4	.	-2.6	-13.1
CC(C)CN1C[C@@H]2CSCCS(=O)(=O)N2C1=O	.	1.6	-0.4	.	.	.
O=C(Nc1ccccc1C(F)(F)F)c1ccc(F)c(S(=O)(=O)N2CCOCC2)c1	0.5	13.1*	3.9	-0.7	0.7	-4.3
Cc1cc(C)c(S(=O)(=O)/N=C2\C=C(Nc3ccc(C(=O)O)cc3)C(=O)c3ccccc32)c(C)c1	45.2	4.3	-4.5	0.4	.	.
Cc1cccc(C)c1OCc1cccc(C2Nc3ccccc3C(=O)N2Cc2ccco2)c1 (stereo not drawn)	.	-125.3	-180.2	.	.	.
Cc1ccc(S(=O)(=O)N2CCC(C(=O)NNC(=O)c3ccncc3)CC2)cc1	12.9	8.9	11.6*	0.5	-6.0	-3.9
Cc1nn(-c2cccc(Cl)c2)c2nc(C(F)(F)F)[nH]c(=O)c12	-0.4	-0.8	-1.2	2.6	.	.
CCN(CC)S(=O)(=O)c1ccc(N=Nc2c(C)[nH]n(C(N)=S)c2=O)cc1	9.7	10.5*	8.3	-0.6	-0.3	2.5
SMILES	Arrestin-AP2 inh	PLCg1 inh	PLC-beta3 inh	NTR1 ag	PLCgamma1 ctr	PLCb3 confirm
COC(=O)N1Cc2ccnnc2CC1c1ccccc1-c1ccccc1 (stereo not drawn)	.	2.0	3.1	.	.	.
CCC(C)[C@H]1CNCCN1CCc1cccc2ccccc12 (stereo partly drawn)	1.0	10.7*	7.7	2.1	-4.7	-0.1
Cc1ccccc1-c1cc2c(nn1)-c1ccccc1C2=O	12.8	8.8	11.9*	-0.2	1.7	1.2
CC(C)(Oc1ccc(Cl)cc1)C(=O)OCC(=O)Nc1ncc(Cl)cc1Cl	-1.7	7.7	12.1*	-2.5	-0.5	1.2
CCc1ccc(NC(=O)c2cccc(NC3=NC4CS(=O)(=O)CC4S3)c2)cc1 (stereo not drawn)	-1.5	1.2	1.0	0.3	.	.
CCC(=O)N1CCc2cc(S(=O)(=O)CCC(=O)NCc3ccc(C)cc3)ccc21	48.8	3.2	-3.2	-1.0	.	.
Nc1nnc(COc2ccccc2)s1	-0.8	10.9*	0.7	-1.4	-4.9	0.0
Cc1cccc(NC(=O)CN(C)S(=O)(=O)c2ccc(Br)cc2)n1	25.3	10.2*	2.5	-0.8	-6.6	-3.9
CCn1cnnc1SCC(=O)Nc1ccccc1C(=O)NC1CC1	-6.6	11.5*	11.2*	-0.9	-2.5	0.5
CCOC(=O)N1CCN(C(=O)C[C@H]2C(=O)N(Cc3ccc(OC)cc3)C3=CCCCC[C@@]32C(=O)OC)CC1	.	-1.6	-3.2	.	.	.
COc1ccc(Cn2c(C)c(C)c(C#N)c2NC(=O)Nc2cccc(Cl)c2)cc1	-4.1	-3.4	-5.9	-1.7	.	.
O=C(CCc1ccccc1)N[C@H]1[C@@H](OC(=O)c2ccco2)CCC[C@@]12C(=O)N(Cc1ccccc1)c1ccccc12	.	1.8	3.8	.	.	.
CCOc1ccc(NC(=O)c2cccc(NC3=NC4CS(=O)(=O)CC4S3)c2)cc1 (stereo not drawn)	7.0	9.9*	4.0	9.0	6.4	2.1
Clc1ccc([C@H]2OC[C@@]3(CNCC4CC4)CS[C@H](c4ccc(Cl)cc4)N23)cc1	.	0.1	-0.2	.	.	.
CCS(=O)(=O)c1nc(S(=O)(=O)c2ccc(C)cc2)c(N2CCN(C)CC2)s1	-4.4	9.8*	-4.7	0.3	-0.2	-0.8
O=C(CCc1ccccc1)N[C@H]1[C@H](OC(=O)c2ccco2)CCC[C@@]12C(=O)N(Cc1ccccc1)c1ccccc12	.	1.6	2.0	.	.	.
CCc1ccc(C(=O)NNC(=O)c2ccc(OCC(=O)N3CCOCC3)c(OC)c2)cc1	0.7	13.1*	-1.9	-0.7	0.0	0.4
